Data as given in ChEMBL document CHEMBL1126160, “Synthesis and structure-activity relationships of 7-diazabicycloalkylquinolones, including danofloxacin, a new quinolone antibacterial agent for veterinary medicine” (J Med Chem, 1992).
In brackets after ≈: the same amount, converted by molar mass.

Key:
Phocaeicola vulgatus = assay: In vitro antibacterial activity against anaerobically grown Bacteroides vulgatus (78D029); assay type: functional
How it was run: (§1)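 Agar dilution MICs. Anaerobic strains were tested on tryptose agar with 5% bovine blood and incubated 48 h at 39 °C in an anaerobe chamber under N2/CO2/H2 (80:10:10).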

Staphylococcus aureus [1] = assay: In vitro antibacterial activity against aerobically grown Staphylococcus aureus (54B004); assay type: functional
How it was run: (§2)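 Agar dilution MICs. Aerobic strains were tested on brain heart infusion agar and incubated aerobically at 37 °C for 18–20 h.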

[2] = In vitro antibacterial activity against Aerobically grown Pasteurella haemolytica (59B018); assay type: functional; details: Mannheimia haemolytica; how it was run: as §2
[3] = test system: Actinobacillus pleuropneumoniae; assay: In vitro antibacterial activity against anaerobically grown Actinobacillus pleuropneumoniae ([…]); assay type: functional; how it was run: as §1
Pasteurella multocida [4] = assay: In vitro antibacterial activity against aerobically grown Pasteurella multocida (59A006); assay type: functional; how it was run: as §2
Trueperella pyogenes = assay: In vitro antibacterial activity against anaerobically grown Actinomyces pyogenes (14D002); assay type: functional; how it was run: as §1
[5] = In vitro evaluation for antibacterial activity against anaerobically grown Treponema hyodysenteriae (94A007); assay type: functional; details: Brachyspira hyodysenteriae
Pasteurella multocida [6] = assay: In vivo protective dose was evaluated Pasteurella multocida (59A006) in mouse(sc); assay type: functional; details: read-out: PD50
How it was run: (§3)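 Female CF-1 mice (15 g), groups of 10, challenged ip with 0.5 mL bacterial suspension (P. multocida 59A006 or E. coli 51A266 at 3.0 × 10^8 cfu/mL; S. choleraesuis 58B010 at 8.5 × 10^2 cfu/mL). Drug given sc or po at 30 min, 4 h and 24 h after challenge; survival recorded at 96 h; PD50 by probit analysis.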

[7] = test system: Bordetella bronchiseptica; assay: In vitro antibacterial activity against aerobically grown Bordetella bronchiseptica (73A009); assay type: functional; how it was run: as §2
Clostridium perfringens = assay: microbe, parasite or virus in culture; assay type: functional
Salmonella enterica [8] = assay: In vitro antibacterial activity against aerobically grown Salmonella choleraesuis (58B015); assay type: functional
Escherichia coli [9] = assay: Escherichia coli DNA cleavage endpoint value which is the minimum amount required (in micro g/mL) to induce detectable cleavage of supercoiled pBR322 substrate to linear form (gyrase); assay type: functional; details: read-out: MIC
How it was run: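 DNA gyrase A and B subunits were purified from E. coli overproducers. About 2 units of holoenzyme were incubated with pBR322 in Tris-HCl pH 7.5 containing MgCl2, spermidine, DTT, 0.2 mM ATP, BSA and tRNA. Drug was added as 2-fold serial dilutions, and reactions ran for 60 min at 25 °C. Reactions were stopped with SDS and proteinase K, then run on agarose and stained with ethidium. The endpoint was the lowest concentration giving detectable linear DNA.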

Escherichia coli [10] = assay: In vitro antibacterial activity against aerobically grown Escherichia coli (51A538); assay type: functional; how it was run: as §2
Pasteurella multocida [11] = assay: In vivo protective dose was evaluated against Pasteurella multocida (59A006) in mouse(sc); assay type: functional; details: read-out: PD50; how it was run: as §3
Escherichia coli [12] = assay: In vivo protective dose was evaluated against Escherichia coli (51A266) in mouse(sc); assay type: functional; details: read-out: PD50; how it was run: as §3
Salmonella enterica [13] = assay: In vitro antibacterial activity against Aerobically grown Salmonella choleraesuis (58B015); assay type: functional
[14] = test system: Bordetella bronchiseptica; assay: In vitro antibacterial activity against Aerobically grown Bordetella bronchiseptica (73A009); assay type: functional; how it was run: as §2
Staphylococcus aureus [15] = assay: In vitro antibacterial activity against Aerobically grown Staphylococcus aureus (54B004); assay type: functional; how it was run: as §2
Pasteurella multocida [16] = assay: In vitro antibacterial activity against Aerobically grown Pasteurella multocida (59A006); assay type: functional; how it was run: as §2
Escherichia coli [17] = assay: In vitro antibacterial activity against Aerobically grown Escherichia coli (51A538); assay type: functional; how it was run: as §2
[18] = Compound was evaluated for aqueous solubility at pH 7.2; details: buffer
Escherichia coli [19] = assay: In vivo protective dose was evaluated against Escherichia coli (51A266) in mouse(po); assay type: functional; details: read-out: PD50; how it was run: as §3
Pasteurella multocida [20] = assay: In vivo protective dose was evaluated against Pasteurella multocida (59A006) in mouse(po); assay type: functional; details: read-out: PD50; how it was run: as §3
Mannheimia haemolytica = assay: Compound was evaluated for minimum effective dose against Pasteurella haemolytica, intramuscular dose administration; assay type: functional; details: im, read-out: MED
How it was run: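 Calves acid-treated intratracheally with 0.6 mL 8% acetic acid at 24 h and 4 h before endotracheal challenge with 50 mL P. haemolytica B280PA (~5 × 10^8 cfu/mL). im dosing of 2.5% or 5% solution in sterile water, day 0 and day 1 (SID × 2). Clinical signs and temperature recorded days 0–5; lungs scored and cultured. MED = lowest dose giving significant (65%) reduction of lung pathology.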

[21] = test system: Actinobacillus pleuropneumoniae; assay: Compound was evaluated for minimum effective dose against Actinobacillus pleuropneumonia, intramuscular dose administration; details: im, read-out: MED

**Q.** With `CCn1cc(C(=O)O)c(=O)c2cc(F)c(N3CC[C@H]4CCC(C3)N4C)cc21` as the compound, how does the MIC (Phocaeicola vulgatus) read?
**A.** > 3.13 µg/mL

**Q.** And the MIC (Staphylococcus aureus [1])?
**A.** 1.56 µg/mL (≈ 4.18 µM)

**Q.** And the MIC [2]?
**A.** 1.56 µg/mL (≈ 4.18 µM)

**Q.** And the MIC [3]?
**A.** 0.78 µg/mL (≈ 2.09 µM)

**Q.** What about the MIC (Pasteurella multocida [4]) of the same compound?
**A.** 0.39 µg/mL (≈ 1.04 µM)

**Q.** And the MIC (Trueperella pyogenes)?
**A.** > 3.13 µg/mL

**Q.** What about the MIC [5] of the same compound?
**A.** > 3.13 µg/mL

**Q.** And the ED50 (Pasteurella multocida [6])?
**A.** 1.03 mg/kg

**Q.** What about the MIC [7] of the same compound?
**A.** > 1.56 µg/mL

**Q.** And the MIC (Clostridium perfringens)?
**A.** 1.56 µg/mL (≈ 4.18 µM)

**Q.** And the MIC (Salmonella enterica [8])?
**A.** > 1.56 µg/mL

**Q.** What about the minimum concentration inducing gyrase-mediated DNA cleavage (Escherichia coli [9]) of the same compound?
**A.** 1.56 µg/mL

**Q.** And the MIC (Escherichia coli [10])?
**A.** > 1.56 µg/mL

**Q.** What does the source list for `CCn1cc(C(=O)O)c(=O)c2cc(F)c(N3CCN4CCCC3C4)cc21` (stereo not given)?
**A.** MIC (Phocaeicola vulgatus): 3.13 µg/mL (≈ 8.71 µM); ED50 (Pasteurella multocida [11]): 0.71 mg/kg; MIC (Staphylococcus aureus [1]): 0.39 µg/mL (≈ 1.09 µM); MIC [2]: 0.1 µg/mL (≈ 0.278 µM); MIC [3]: 0.05 µg/mL (≈ 0.139 µM); MIC (Pasteurella multocida [4]): 0.02 µg/mL (≈ 0.0556 µM); ED50 (Escherichia coli [12]): 1.36 mg/kg; MIC (Trueperella pyogenes): > 3.13 µg/mL; MIC [5]: 0.39 µg/mL (≈ 1.09 µM); MIC [7]: > 1.56 µg/mL; MIC (Clostridium perfringens): 0.39 µg/mL (≈ 1.09 µM); MIC (Salmonella enterica [8]): 0.2 µg/mL (≈ 0.556 µM); minimum concentration inducing gyrase-mediated DNA cleavage (Escherichia coli [9]): 3.12 µg/mL; MIC (Escherichia coli [10]): 0.2 µg/mL (≈ 0.556 µM)

**Q.** Which results are given for `CN1C[C@@H]2C[C@H]1CN2c1c(F)cc2c(=O)c(C(=O)O)cn(-c3ccc(F)cc3)c2c1Cl`?
**A.** MIC (Salmonella enterica [13]): 1.56 µg/mL (≈ 3.5 µM); MIC (Phocaeicola vulgatus): > 3.13 µg/mL; MIC [2]: 0.78 µg/mL (≈ 1.75 µM); MIC [3]: 0.78 µg/mL (≈ 1.75 µM); MIC (Trueperella pyogenes): > 3.13 µg/mL; MIC [14]: > 1.56 µg/mL; MIC [5]: > 3.13 µg/mL; MIC (Staphylococcus aureus [15]): 0.78 µg/mL (≈ 1.75 µM); MIC (Clostridium perfringens): 0.78 µg/mL (≈ 1.75 µM); MIC (Pasteurella multocida [16]): 0.05 µg/mL (≈ 0.112 µM); minimum concentration inducing gyrase-mediated DNA cleavage (Escherichia coli [9]): 1.56 µg/mL; MIC (Escherichia coli [17]): 0.78 µg/mL (≈ 1.75 µM)

**Q.** What does the source list for `O=C(O)c1cn(C2CC2)c2cc(N3C[C@@H]4C[C@H]3CN4)c(F)cc2c1=O`?
**A.** MIC (Phocaeicola vulgatus): > 3.13 µg/mL; ED50 (Pasteurella multocida [11]): 0.2 mg/kg; solubility [18]: 77 µg/mL (≈ 224 µM); MIC (Staphylococcus aureus [1]): 1.56 µg/mL (≈ 4.54 µM); MIC [2]: 0.2 µg/mL (≈ 0.582 µM); MIC [3]: 0.1 µg/mL (≈ 0.291 µM); MIC (Pasteurella multocida [4]): 0.2 µg/mL (≈ 0.582 µM); ED50 (Escherichia coli [12]): 0.92 mg/kg; MIC (Trueperella pyogenes): 3.13 µg/mL (≈ 9.12 µM); MIC [5]: 1.56 µg/mL (≈ 4.54 µM); MIC [7]: > 1.56 µg/mL; MIC (Clostridium perfringens): 0.1 µg/mL (≈ 0.291 µM); MIC (Salmonella enterica [8]): 0.05 µg/mL (≈ 0.146 µM); minimum concentration inducing gyrase-mediated DNA cleavage (Escherichia coli [9]): 0.39 µg/mL; MIC (Escherichia coli [10]): 0.1 µg/mL (≈ 0.291 µM)

**Q.** With `CN1C[C@H]2C[C@@H]1CN2c1cc2c(cc1F)c(=O)c(C(=O)O)cn2C1CC1` as the compound, how does the MIC (Phocaeicola vulgatus) read?
**A.** 3.13 µg/mL (≈ 8.76 µM)

**Q.** What about the MIC (Staphylococcus aureus [1]) of the same compound?
**A.** 0.39 µg/mL (≈ 1.09 µM)

**Q.** And the MIC [2]?
**A.** 0.05 µg/mL (≈ 0.14 µM)

**Q.** What about the MIC [3] of the same compound?
**A.** 0.05 µg/mL (≈ 0.14 µM)

**Q.** What about the MIC (Pasteurella multocida [4]) of the same compound?
**A.** 0.02 µg/mL (≈ 0.056 µM)

**Q.** And the MIC (Trueperella pyogenes)?
**A.** 3.13 µg/mL (≈ 8.76 µM)

**Q.** What about the MIC [5] of the same compound?
**A.** 1.56 µg/mL (≈ 4.37 µM)

**Q.** What about the ED50 (Pasteurella multocida [6]) of the same compound?
**A.** 0.22 mg/kg

**Q.** What about the MIC [7] of the same compound?
**A.** 1.56 µg/mL (≈ 4.37 µM)

**Q.** What about the MIC (Clostridium perfringens) of the same compound?
**A.** 0.2 µg/mL (≈ 0.56 µM)

**Q.** What about the MIC (Salmonella enterica [8]) of the same compound?
**A.** 0.1 µg/mL (≈ 0.28 µM)

**Q.** And the minimum concentration inducing gyrase-mediated DNA cleavage (Escherichia coli [9])?
**A.** 0.19 µg/mL

**Q.** And the MIC (Escherichia coli [10])?
**A.** 0.05 µg/mL (≈ 0.14 µM)

**Q.** Which MIC (Phocaeicola vulgatus) does the source give for `CN1[C@@H]2CC[C@H]1CN(c1cc3c(cc1F)c(=O)c(C(=O)O)cn3C1CC1)C2` here?
**A.** 1.56 µg/mL (≈ 4.2 µM)

**Q.** What about the ED50 (Pasteurella multocida [11]) of the same compound?
**A.** 0.37 mg/kg

**Q.** And the ED50 (Escherichia coli [19])?
**A.** 3.8 mg/kg

**Q.** And the MIC (Staphylococcus aureus [1])?
**A.** 0.1 µg/mL (≈ 0.269 µM)

**Q.** And the MIC [2]?
**A.** 0.1 µg/mL (≈ 0.269 µM)

**Q.** And the ED50 (Pasteurella multocida [20])?
**A.** 0.98 mg/kg

**Q.** And the MIC [3]?
**A.** 0.39 µg/mL (≈ 1.05 µM)

**Q.** And the MIC (Pasteurella multocida [4])?
**A.** 0.05 µg/mL (≈ 0.135 µM)

**Q.** What about the ED50 (Escherichia coli [12]) of the same compound?
**A.** 0.15 mg/kg

**Q.** And the MIC (Trueperella pyogenes)?
**A.** 3.13 µg/mL (≈ 8.43 µM)

**Q.** And the MIC [5]?
**A.** 0.78 µg/mL (≈ 2.1 µM)

**Q.** What about the MIC [7] of the same compound?
**A.** 1.56 µg/mL (≈ 4.2 µM)

**Q.** And the MIC (Clostridium perfringens)?
**A.** 0.1 µg/mL (≈ 0.269 µM)

**Q.** And the MIC (Salmonella enterica [8])?
**A.** 0.2 µg/mL (≈ 0.538 µM)

**Q.** What about the minimum concentration inducing gyrase-mediated DNA cleavage (Escherichia coli [9]) of the same compound?
**A.** 0.78 µg/mL

**Q.** And the minimal effective dose (Mannheimia haemolytica)?
**A.** 0.3 mg/kg

**Q.** And the minimal effective dose [21]?
**A.** 0.3 mg/kg

**Q.** And the MIC (Escherichia coli [10])?
**A.** 0.1 µg/mL (≈ 0.269 µM)
